Source: ChEMBL document CHEMBL4219255, “Targeting Transient Receptor Potential Vanilloid 1 (TRPV1) Channel Softly: The Discovery of Passerini Adducts as a Topical Treatment for Inflammatory Skin Disorders” (J Med Chem, 2018)

Tests used:
[1] = target: T1, Transient receptor potential cation channel subfamily V member 1 (Homo sapiens, UniProt Q8NER1); test: Agonist activity at TRPV1 (unknown origin) expressed in human SH-SY5Y cells assessed as increase in calcium influx after 25 mins by Fluo-4 NW dye-based fluorescence assay; assay type: cell-based
[2] = Drug metabolism in human HaCaT cells assessed as residual substrate levels at 25 uM up to 240 mins by HPLC-UV analysis; assay type: ADME, cell-based; conditions: read-out: Stability
[3] = Drug metabolism in human plasma assessed as residual substrate levels at 100 uM up to 20 mins by HPLC-UV analysis; assay type: ADME, cell-free; conditions: read-out: Stability
[4] = Drug metabolism in human liver S9 fraction assessed as residual substrate levels at 50 uM up to 60 mins by HPLC-UV analysis; assay type: ADME, subcellular; conditions: read-out: Stability
[5] = Drug metabolism in human keratinocytes assessed as residual substrate levels at 50 uM up to 120 mins by HPLC-UV analysis; assay type: ADME, cell-based, Keratinocyte; conditions: read-out: Stability
[6] = Drug metabolism in human fibroblast cells assessed as residual substrate levels at 50 uM up to 120 mins by HPLC-UV analysis; assay type: ADME, cell-based; conditions: read-out: Stability
Liver carboxylesterase 1 [7] = target: T2, Liver carboxylesterase 1 (Homo sapiens, UniProt P23141); test: Drug metabolism assessed as recombinant human CE1-mediated compound hydrolysis by measuring rate constant at 50 uM up to 30 mins by LC-UV analysis; assay type: ADME; conditions: 0.5 h
T2 sequence (P23141 whole entry): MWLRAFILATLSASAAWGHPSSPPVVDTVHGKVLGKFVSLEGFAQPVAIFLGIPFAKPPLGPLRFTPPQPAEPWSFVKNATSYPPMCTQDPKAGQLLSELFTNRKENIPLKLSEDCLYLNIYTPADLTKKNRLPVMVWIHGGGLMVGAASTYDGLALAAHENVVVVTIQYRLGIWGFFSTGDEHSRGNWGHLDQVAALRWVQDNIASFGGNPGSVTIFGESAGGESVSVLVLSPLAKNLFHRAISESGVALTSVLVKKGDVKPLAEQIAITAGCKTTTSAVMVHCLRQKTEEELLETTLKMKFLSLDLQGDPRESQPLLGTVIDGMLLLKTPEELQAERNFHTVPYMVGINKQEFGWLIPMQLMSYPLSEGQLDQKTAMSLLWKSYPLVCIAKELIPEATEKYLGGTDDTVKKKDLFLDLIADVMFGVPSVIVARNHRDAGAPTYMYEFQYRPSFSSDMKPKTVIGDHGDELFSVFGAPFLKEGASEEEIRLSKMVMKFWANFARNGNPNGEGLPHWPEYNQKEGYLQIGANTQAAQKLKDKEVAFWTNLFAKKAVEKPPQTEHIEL
In short: (§1)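 Recombinant human carboxylesterase isoforms 1 and 2 were each incubated with the test ester. Hydrolysis was followed by HPLC-UV, tracking the disappearance of the substrate over incubation time relative to the initial amount. Chromatograms were also checked for peaks of the expected hydrolysis metabolites.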

Cocaine esterase [8] = target: T3, Cocaine esterase (Homo sapiens, UniProt O00748); test: Drug metabolism assessed as recombinant human CE2-mediated compound hydrolysis by measuring rate constant at 50 uM up to 30 mins by LC-UV analysis; assay type: ADME; conditions: 0.5 h; in short: as §1
T3 sequence (O00748 whole entry): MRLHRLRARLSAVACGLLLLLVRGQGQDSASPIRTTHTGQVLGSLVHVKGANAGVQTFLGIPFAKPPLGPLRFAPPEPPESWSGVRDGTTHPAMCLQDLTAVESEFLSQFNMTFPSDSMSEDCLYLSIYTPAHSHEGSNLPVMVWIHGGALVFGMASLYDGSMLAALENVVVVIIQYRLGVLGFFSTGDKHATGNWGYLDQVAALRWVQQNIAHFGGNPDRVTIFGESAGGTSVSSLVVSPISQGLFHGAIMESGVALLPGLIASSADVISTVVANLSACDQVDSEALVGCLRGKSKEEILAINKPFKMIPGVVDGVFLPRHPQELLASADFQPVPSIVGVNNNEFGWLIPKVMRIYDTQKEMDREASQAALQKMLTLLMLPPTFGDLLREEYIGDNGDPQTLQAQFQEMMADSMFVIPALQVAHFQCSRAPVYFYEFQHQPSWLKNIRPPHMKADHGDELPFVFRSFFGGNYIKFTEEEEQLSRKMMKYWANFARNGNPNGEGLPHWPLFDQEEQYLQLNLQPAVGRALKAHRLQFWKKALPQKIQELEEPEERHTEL

[9] = target: T4, Liver carboxylesterase 1 (CE1) (Homo sapiens, UniProt P23141); test: Drug metabolism assessed as recombinant human CE1-mediated compound hydrolysis by measuring compound half life at 50 uM up to 30 mins by LC-UV analysis; assay type: ADME; in short: as §1
T4 sequence (P23141 whole entry): T2 sequence (P23141 whole entry)

Cocaine esterase (CE2) [10] = target: T5, Cocaine esterase (CE2) (Homo sapiens, UniProt O00748); test: Drug metabolism assessed as recombinant human CE2-mediated compound hydrolysis by measuring compound half life at 50 uM up to 30 mins by LC-UV analysis; assay type: ADME; in short: as §1
T5 sequence (O00748 whole entry): T3 sequence (O00748 whole entry)

[11] = Drug metabolism in human liver microsomes assessed as glucuronide metabolite formation at 50 uM in presence of UDPGA after 60 mins by LC-ESI-MS analysis; assay type: ADME, microsome; conditions: 1 h
[12] = Drug metabolism in human liver microsomes assessed as sulfate conjugate formation at 50 uM in presence of UDPGA after 60 mins by LC-ESI-MS analysis; assay type: ADME, microsome; conditions: 1 h
[13] = Drug metabolism in human liver cytosol assessed as glucuronide metabolite formation at 50 uM in presence of UDPGA after 60 mins by LC-ESI-MS analysis; assay type: ADME, subcellular; conditions: 1 h
[14] = Drug metabolism in human liver cytosol assessed as sulfate conjugate formation at 50 uM in presence of UDPGA after 60 mins by LC-ESI-MS analysis; assay type: ADME, subcellular; conditions: 1 h
[15] = target: T1, Transient receptor potential cation channel subfamily V member 1; test: Agonist activity at TRPV1 (unknown origin) expressed in human SH-SY5Y cells assessed as increase in calcium influx at 1 uM after 25 mins by Fluo-4 NW dye-based fluorescence assay relative to capsaicin
Mus musculus = test: Toxicity in C57BL/6 mouse assessed as change in body temperature at 3 mg/kg, iv after 120 mins; assay type: organism-based; conditions: in vivo, 2 h
[16] = target: T1, Transient receptor potential cation channel subfamily V member 1; test: Antagonist activity at TRPV1 (unknown origin) expressed in human SH-SY5Y cells assessed as inhibition of capsaicin-induced calcium increase after 25 mins by Fluo-4 NW dye-based fluorescence assay; assay type: cell-based
[17] = target: T1, Transient receptor potential cation channel subfamily V member 1; test: Antagonist activity at TRPV1 (unknown origin) expressed in human SH-SY5Y cells assessed as inhibition of capsaicin-induced calcium influx at 1 uM after 25 mins by Fluo-4 NW dye-based fluorescence assay relative to capsaicin; assay type: cell-based
Liver carboxylesterase 1 [18] = target: T2, Liver carboxylesterase 1; test: Drug metabolism assessed as recombinant human CE1-mediated compound hydrolysis by measuring rate constant at 50 uM up to 60 mins by LC-UV analysis; assay type: ADME; conditions: 1 h
Cocaine esterase [19] = target: T3, Cocaine esterase; test: Drug metabolism assessed as recombinant human CE2-mediated compound hydrolysis by measuring rate constant at 50 uM up to 60 mins by LC-UV analysis; assay type: ADME; conditions: 1 h
[20] = target: T4, Liver carboxylesterase 1 (CE1); test: Drug metabolism assessed as recombinant human CE1-mediated compound hydrolysis by measuring compound half life at 50 uM up to 60 mins by LC-UV analysis; assay type: ADME
Cocaine esterase (CE2) [21] = target: T5, Cocaine esterase (CE2); test: Drug metabolism assessed as recombinant human CE2-mediated compound hydrolysis by measuring compound half life at 50 uM up to 60 mins by LC-UV analysis; assay type: ADME
[22] = target: T4, Liver carboxylesterase 1 (CE1); test: Drug metabolism assessed as recombinant human CE1-mediated compound hydrolysis by measuring compound intrinsic clearance at 50 uM up to 60 mins by LC-UV analysis; assay type: ADME

T1 sequence (Q8NER1 whole entry): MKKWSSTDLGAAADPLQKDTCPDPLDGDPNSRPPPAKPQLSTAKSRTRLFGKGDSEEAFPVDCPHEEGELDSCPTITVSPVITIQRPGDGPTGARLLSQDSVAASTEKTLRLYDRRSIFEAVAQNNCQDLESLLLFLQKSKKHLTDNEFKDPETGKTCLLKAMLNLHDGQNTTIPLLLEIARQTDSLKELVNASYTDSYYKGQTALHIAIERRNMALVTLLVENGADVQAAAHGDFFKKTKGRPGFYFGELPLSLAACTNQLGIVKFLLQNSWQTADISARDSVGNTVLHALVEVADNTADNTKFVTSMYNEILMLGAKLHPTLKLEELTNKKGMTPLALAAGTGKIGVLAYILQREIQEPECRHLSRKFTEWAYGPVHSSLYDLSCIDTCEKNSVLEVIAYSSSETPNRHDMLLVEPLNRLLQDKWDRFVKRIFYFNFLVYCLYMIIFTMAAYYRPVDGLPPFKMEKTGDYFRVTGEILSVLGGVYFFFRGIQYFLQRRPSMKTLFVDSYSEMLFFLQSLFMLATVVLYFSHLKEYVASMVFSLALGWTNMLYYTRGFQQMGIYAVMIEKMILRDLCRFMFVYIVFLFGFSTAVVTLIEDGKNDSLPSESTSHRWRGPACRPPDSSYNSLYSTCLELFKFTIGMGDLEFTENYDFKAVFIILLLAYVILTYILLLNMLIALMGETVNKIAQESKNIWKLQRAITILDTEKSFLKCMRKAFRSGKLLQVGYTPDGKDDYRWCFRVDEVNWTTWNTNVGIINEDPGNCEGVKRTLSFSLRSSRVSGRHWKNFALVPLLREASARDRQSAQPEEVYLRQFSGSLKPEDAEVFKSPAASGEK

| remaining at 4 h, 25 µM [2] [%] | remaining at 20 min, 100 µM [3] [%] | remaining at 1 h, 50 µM [4] [%] | remaining at 2 h, 50 µM [5] [%] | remaining at 2 h, 50 µM [6] [%] | Drug metabolism [11] | Drug metabolism [12] | Drug metabolism [13] | Drug metabolism [14] | K (Liver carboxylesterase 1 [18]) [min⁻¹] | K (Cocaine esterase [19]) [min⁻¹] | half-life at 50 µM [20] [min] | half-life at 50 µM (Cocaine esterase (CE2) [21]) [min] | microsomal CLint at 50 µM [22] [µL/min/mg] | Compound | EC50 [1] [nM] | Activity [15] [%] | also measured |
| --- | --- | --- | --- | --- | --- | --- | --- | --- | --- | --- | --- | --- | --- | --- | --- | --- | --- |
|  |  |  |  |  |  |  |  |  |  |  |  |  |  | CC(C)(C)c1ccc(NC(=O)N2CCN(c3ncccc3Cl)CC2)cc1 |  |  | Activity (Mus musculus): Toxic |
| 99.5 | 100 | 50.1 | 104 | 100 | Metabolite_Notdetected | Metabolite_Notdetected | Metabolite_Notdetected | Metabolite_Notdetected | 0.0129 | 0.0877 | 53.8 | 7.9 | 13 | COc1cc(CNC(=O)COC(=O)/C=C(\C)CCC=C(C)C)c(I)cc1O |  |  | IC50 [16]: 90 nM; inhibition [17]: 90.1% |
| 97.9 | 105 | 70.9 | 70.2 | 59.6 | Metabolite_Notdetected | Metabolite_Notdetected | Metabolite_Notdetected | Metabolite_Notdetected | 0.0608 | 0.0497 | 11.4 | 14 | 56 | CC(C)=CCC/C(C)=C/CC/C(C)=C/CC/C=C(\C)CC/C=C(\C)CCC(=O)OCC(=O)NCc1ccc(O)c(O)c1 | 40 | 78.4 |  |

| Compound | remaining at 4 h, 25 µM [2] [%] | remaining at 20 min, 100 µM [3] [%] | remaining at 1 h, 50 µM [4] [%] | remaining at 2 h, 50 µM [5] [%] | remaining at 2 h, 50 µM [6] [%] | Drug metabolism [11] | Drug metabolism [12] | Drug metabolism [13] | Drug metabolism [14] | K (Liver carboxylesterase 1 [18]) [min⁻¹] | K (Cocaine esterase [19]) [min⁻¹] | half-life at 50 µM [20] [min] | half-life at 50 µM (Cocaine esterase (CE2) [21]) [min] | microsomal CLint at 50 µM [22] [µL/min/mg] | EC50 [1] [nM] | Activity [15] [%] | also measured |
| --- | --- | --- | --- | --- | --- | --- | --- | --- | --- | --- | --- | --- | --- | --- | --- | --- | --- |
| CCCCCCCCCCCC(=O)OCC(=O)NCc1ccc(O)c(OC)c1 | 84.5 | 89.6 | 0 | 22.2 | 19.5 | Metabolite_Notdetected | Metabolite_Notdetected | Metabolite_Notdetected | Metabolite_Notdetected |  |  |  |  |  | 370 | 65.1 | K (Liver carboxylesterase 1 [7]): 0.0465 min⁻¹; K (Cocaine esterase [8]): 0.0376 min⁻¹; half-life at 50 µM [9]: 14.9 min; half-life at 50 µM (Cocaine esterase (CE2) [10]): 18.6 min |
